Data: ChEMBL document CHEMBL1123882, “Potential antitumor agents. 51. Synthesis and antitumor activity of substituted phenazine-1-carboxamides” (J Med Chem, 1987)
pIC50: −log10 of the molar value.

tested on: L1210; test: Nanomolar concentration required to reduce the growth of L1210 cells in culture to 50% of control values after 70 h (in vitro); type: functional, cell-based; settings: Mus musculus, L1210, 70 h
Method in brief: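 L1210 cells were grown in culture with drug for 70 h. IC50 is the drug concentration (nM) reducing growth to 50% of control values.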

With `CN(C)CCNC(=O)c1cccc2nc3cccc(Cl)c3nc12` as the compound, how does the pIC50 read?
The pIC50 was 7.96.

With `COc1ccc2nc3ccccc3nc2c1C(=O)NCCN(C)C` as the compound, how does the pIC50 read?
Its pIC50 is 5.79.

With `Cc1cccc2nc3cccc(C(=O)NCCN(C)C)c3nc12` as the compound, how does the pIC50 read?
The pIC50 was 7.38.

With `Cc1cc(C(=O)NCCN(C)C)c2nc3ccccc3nc2c1` as the compound, how does the pIC50 read?
Its pIC50 is 6.39.

tested on: L1210; test: Tested for comparative cytotoxicity as ratio of IC50 value, relative to 3-substituted derivative (1.00).; type: functional, Mus musculus; settings: not given

Which Ratio does the source give for `NC(=O)c1cccc2nc3c(Cl)cccc3nc12` here?
Its Ratio is 5.

Which Ratio does the source give for `NC(=O)c1cccc2nc3cc(Cl)ccc3nc12` here?
The Ratio was 7.1.

For `NC(=O)c1cc(Cl)cc2nc3ccccc3nc12`, which Ratio is on record?
Its Ratio is 1.

Which Ratio does the source give for `Cc1ccc2nc3c(C(N)=O)cccc3nc2c1` here?
Its Ratio is 3.7.

Which Ratio does the source give for `COc1cccc2nc3cccc(C(N)=O)c3nc12` here?
Its Ratio is 0.05.

For `COc1ccc2nc3c(C(N)=O)cccc3nc2c1`, which Ratio is on record?
The Ratio was 5.

Which Ratio does the source give for `COc1cccc2nc3c(C(N)=O)cccc3nc12` here?
The Ratio was 6.

Which Ratio does the source give for `Cc1cccc2nc3c(C(N)=O)cccc3nc12` here?
The Ratio was 2.

Which Ratio does the source give for `Cc1ccc(C(N)=O)c2nc3ccccc3nc12` here?
The Ratio was 1.

For `Cc1cccc2nc3cccc(C(N)=O)c3nc12`, which Ratio is on record?
The Ratio was 0.1.

With `NC(=O)c1cccc2nc3ccc(Cl)cc3nc12` as the compound, how does the Ratio read?
Its Ratio is 4.2.

Which Ratio does the source give for `NC(=O)c1cccc2nc3cccc(Cl)c3nc12` here?
The Ratio was 0.07.

For `COc1cc(C(N)=O)c2nc3ccccc3nc2c1`, which Ratio is on record?
Its Ratio is 1.

Which Ratio does the source give for `Cc1ccc2nc3cccc(C(N)=O)c3nc2c1` here?
The Ratio was 1.5.

With `Cc1cc(C(N)=O)c2nc3ccccc3nc2c1` as the compound, how does the Ratio read?
The Ratio was 1.

For `COc1ccc(C(N)=O)c2nc3ccccc3nc12`, which Ratio is on record?
The Ratio was 0.6.

Which Ratio does the source give for `COc1ccc2nc3cccc(C(N)=O)c3nc2c1` here?
Its Ratio is 1.4.

tested on: P388; test: Optimal dose in mg/kg administered intraperitoneally on days 1,5 and 9 required to inhibit the growth of P388 leukemia cells was determined (in vivo); type: functional, Mus musculus; settings: not given
Method in brief: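 Mice were inoculated ip with 10^6 P388 cells. Drug was given ip as a solution in 0.1 mL 30% v/v EtOH/water on days 1, 5 and 9. The optimal dose (mg/kg per day) is the one giving maximal increase in life span; survivors were scored at 50 days, in groups of six.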

For `CN(C)CCNC(=O)c1cccc2nc3cccc(Cl)c3nc12`, which OD is on record?
The OD was 30 mg/kg/day.

With `COc1ccc2nc3ccccc3nc2c1C(=O)NCCN(C)C` as the compound, how does the OD read?
The OD was 225 mg/kg/day.

For `Cc1cccc2nc3cccc(C(=O)NCCN(C)C)c3nc12`, which OD is on record?
Its OD is 65 mg/kg/day.

Which OD does the source give for `Cc1cc(C(=O)NCCN(C)C)c2nc3ccccc3nc2c1` here?
Its OD is 225 mg/kg/day.

tested on: Lewis lung carcinoma cell line; test: (§1) Average increase in life span of treated animals over control groups of tumor-bearing untreated animals when given at optimal dose (in vivo); type: functional, Mus musculus; settings: not given
Method in brief: (§2)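 Mice inoculated ip with 10^6 P388 cells (drug ip on days 1, 5, 9) or iv with 10^6 Lewis lung cells (drug ip on days 5, 9, 13). Drug given as a solution in 0.1 mL 30% v/v EtOH/water, in mg/kg per day. Value is the average life-span increase versus untreated tumor-bearing controls at the optimal dose. Significance thresholds: ILS >20% (P388), >40% (LL). Groups of six.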

For `CN(C)CCNC(=O)c1cccc2nc3cccc(Cl)c3nc12`, which ILS max is on record?
The ILS max was 124.

For `COc1ccc2nc3ccccc3nc2c1C(=O)NCCN(C)C`, which ILS max is on record?
Its ILS max is 43.

Which ILS max does the source give for `Cc1cccc2nc3cccc(C(=O)NCCN(C)C)c3nc12` here?
Its ILS max is 62.

For `Cc1cc(C(=O)NCCN(C)C)c2nc3ccccc3nc2c1`, which ILS max is on record?
Its ILS max is 158.

tested on: P388; test: as §1; type: functional, Mus musculus; settings: not given; method in brief: as §2

With `CN(C)CCNC(=O)c1cccc2nc3cccc(Cl)c3nc12` as the compound, how does the ILS max read?
The ILS max was 61.

Which ILS max does the source give for `COc1ccc2nc3ccccc3nc2c1C(=O)NCCN(C)C` here?
The ILS max was 33.

Which ILS max does the source give for `Cc1cccc2nc3cccc(C(=O)NCCN(C)C)c3nc12` here?
The ILS max was 45.

With `Cc1cc(C(=O)NCCN(C)C)c2nc3ccccc3nc2c1` as the compound, how does the ILS max read?
The ILS max was 91.

tested on: L1210; test: Tested for comparative cytotoxicity as ratio of IC50 value, relative to OMe derivative (1.00).; type: functional, Mus musculus; settings: not given

Which Ratio does the source give for `NC(=O)c1cccc2nc3c(Cl)cccc3nc12` here?
The Ratio was 0.6.

Which Ratio does the source give for `NC(=O)c1cccc2nc3cc(Cl)ccc3nc12` here?
Its Ratio is 0.3.

With `NC(=O)c1cc(Cl)cc2nc3ccccc3nc12` as the compound, how does the Ratio read?
The Ratio was 0.4.

For `Cc1ccc2nc3c(C(N)=O)cccc3nc2c1`, which Ratio is on record?
Its Ratio is 0.4.

With `COc1cccc2nc3cccc(C(N)=O)c3nc12` as the compound, how does the Ratio read?
The Ratio was 1.

With `COc1ccc2nc3c(C(N)=O)cccc3nc2c1` as the compound, how does the Ratio read?
The Ratio was 1.

With `COc1cccc2nc3c(C(N)=O)cccc3nc12` as the compound, how does the Ratio read?
Its Ratio is 1.

For `Cc1cccc2nc3c(C(N)=O)cccc3nc12`, which Ratio is on record?
Its Ratio is 0.6.

For `Cc1ccc(C(N)=O)c2nc3ccccc3nc12`, which Ratio is on record?
The Ratio was 0.7.

For `Cc1cccc2nc3cccc(C(N)=O)c3nc12`, which Ratio is on record?
Its Ratio is 0.9.

With `NC(=O)c1cccc2nc3ccc(Cl)cc3nc12` as the compound, how does the Ratio read?
Its Ratio is 0.6.

For `NC(=O)c1cccc2nc3cccc(Cl)c3nc12`, which Ratio is on record?
The Ratio was 0.2.

With `COc1cc(C(N)=O)c2nc3ccccc3nc2c1` as the compound, how does the Ratio read?
The Ratio was 1.

With `Cc1ccc2nc3cccc(C(N)=O)c3nc2c1` as the compound, how does the Ratio read?
The Ratio was 0.9.

With `Cc1cc(C(N)=O)c2nc3ccccc3nc2c1` as the compound, how does the Ratio read?
The Ratio was 0.5.

For `COc1ccc(C(N)=O)c2nc3ccccc3nc12`, which Ratio is on record?
Its Ratio is 1.

With `COc1ccc2nc3cccc(C(N)=O)c3nc2c1` as the compound, how does the Ratio read?
The Ratio was 1.

tested on: Lewis lung carcinoma cell line; test: Optimal dose required after intraperitoneal administration on days 5,9 and 13 to inhibit the growth of lewis lung carcinoma (LL) cells was determined (in vivo); type: functional, Mus musculus; settings: not given
Method in brief: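 Mice were inoculated iv with 10^6 Lewis lung cells. Drug was given ip in 0.1 mL 30% v/v EtOH/water on days 5, 9 and 13. The optimal dose (mg/kg per day) is the one giving maximal increase in life span; survivors were scored at 60 days, in groups of six.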

With `CN(C)CCNC(=O)c1cccc2nc3cccc(Cl)c3nc12` as the compound, how does the OD read?
The OD was 45 mg/kg/day.

Which OD does the source give for `COc1ccc2nc3ccccc3nc2c1C(=O)NCCN(C)C` here?
Its OD is 225 mg/kg/day.

For `Cc1cccc2nc3cccc(C(=O)NCCN(C)C)c3nc12`, which OD is on record?
Its OD is 65 mg/kg/day.

For `Cc1cc(C(=O)NCCN(C)C)c2nc3ccccc3nc2c1`, which OD is on record?
Its OD is 225 mg/kg/day.

tested on: not listed separately; test: Lipophilicity (HPLC); type: physicochemical; settings: not given

With `CN(C)CCNC(=O)c1cccc2nc3cccc(Cl)c3nc12` as the compound, how does the Rm read?
The Rm was -0.37.

With `COc1ccc2nc3ccccc3nc2c1C(=O)NCCN(C)C` as the compound, how does the Rm read?
Its Rm is -0.5.

Which Rm does the source give for `Cc1cccc2nc3cccc(C(=O)NCCN(C)C)c3nc12` here?
The Rm was -0.23.

With `Cc1cc(C(=O)NCCN(C)C)c2nc3ccccc3nc2c1` as the compound, how does the Rm read?
The Rm was -0.15.
